High-throughput results (PubChem BioAssay)
An excerpt weighted towards active compounds, which were near 4.9% of everything screened.
NPY1 pot ag: NPY-Y1 receptor potentiators or agonists, primary screen, cell-based; NPY-Y1 expressing cells, potentiator/agonist activation; activation, % at 3.6 µM; hit rate 0.37% among 220,000; in the data active = activation above about 33%, passing the limit was not always enough;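 note: cells stimulated with NPY at EC10 then isoproterenol at EC100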
WT yeast gro inh: growth inhibition of WT strain, primary screen, mitochondrial fusion inhibitor project, WT and mutant strains, chemical genetic. AID 1362, 2008. inhibition, % at 10 µM. hit rate 2.1% among 190,000. mitochondrial fusion phenotypic screen; in the data active = inhibition above about 58%; tested in S. cerevisiae
NPY2 pot ag: NPY-Y2 potentiators or agonists, primary screen, cell-based. hit rate 0.45% among 220,000. cells expressing NPY-Y2, potentiator/agonist read-out. Neuropeptide Y receptor type 2 (Homo sapiens), P49146. activation, % at 3.6 µM; in the data active = activation above about 27%;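 note: cells stimulated with NPY near EC25 plus isoproterenol at EC100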
Target sequence (P49146 whole entry, looked up): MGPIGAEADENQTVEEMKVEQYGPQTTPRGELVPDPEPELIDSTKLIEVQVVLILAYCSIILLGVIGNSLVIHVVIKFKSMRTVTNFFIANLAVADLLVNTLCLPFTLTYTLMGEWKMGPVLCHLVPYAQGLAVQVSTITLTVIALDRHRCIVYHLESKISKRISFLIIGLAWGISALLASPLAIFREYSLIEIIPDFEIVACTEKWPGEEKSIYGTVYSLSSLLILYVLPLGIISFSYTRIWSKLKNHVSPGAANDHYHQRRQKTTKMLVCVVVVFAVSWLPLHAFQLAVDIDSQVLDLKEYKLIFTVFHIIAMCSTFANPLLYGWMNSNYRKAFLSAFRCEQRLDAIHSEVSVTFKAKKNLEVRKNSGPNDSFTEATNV
NPY Y1 blocker: NPY-Y1 receptor antagonists, primary screen, cell-based | Neuropeptide Y receptor type 1 (Homo sapiens), P25929 | HEK293-CNG Y1 cells, membrane potential fluorescence; NPY at EC95, then isoproterenol | inhibition, % at 3.6 µM | hit rate 1% among 200,000;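 active = inhibition above the campaign mean inhibition of all tested compounds plus 3 SD, cut at about 20% in these data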
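Test system – HEK293 Y1/CNG channel cell line · Also added – NPY agonist 25 nM, then isoproterenol 1 µM plus Ro 20-1724 25 µM · Compound dosing – one concentration, 3.6 µM, in 0.4% DMSO · Schedule – compound incubation 1 h at room temperature, readout 45 min post-stimulation · Technique – fluorescence, membrane potential probe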
RAM inhibit: inhibitors of the yeast RAM network, primary screen, dse1pr::URA3 reporter, 5-FOA selection; S. cerevisiae dse1pr::URA3 reporter, 5-FOA growth OD615, 2 d; analog-sensitive cbk1-as2 kinase mutant strain; inhibition, % at 50 µM; hit rate 1.8% among 190,000;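 active = inhibition above a set limit, 3 SD over mean compound inhibition, cut at about 8.4% in these data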;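 note: inhibition rescues growth on 5-FOA so higher OD means more RAM inhibition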
NPY Y2 blocker: NPY-Y2 receptor antagonists, primary screen, cell-based | NPY-Y2 expressing cells, antagonist mode | inhibition, % at 2.7 µM | hit rate 0.99% among 140,000 | AID 793, 2007
RAM efflux-def: 5-FOA growth of efflux-deficient control yeast, dose response, counter-screen for RAM network inhibitor project, S. cerevisiae, OD615. AID 1305, 2008. max inhibition, %. shares compounds with RAM inhibit. 1,200 tested, under 10 active. S. cerevisiae efflux-deficient reporter strain, 5-FOA growth OD615, 2 days; call rule not given here
NPY-Y1 ant conf: NPY-Y1 receptor antagonists, retest of hits, confirmation, HEK293-CNG cells, membrane potential fluorescence, triplicate; shares compounds with NPY Y1 blocker; cAMP; NPY challenge against isoproterenol-raised cAMP; inhibition, % at 3.6 µM; hit rate 21% among 1,200; in the data active = inhibition above about 20%
NPY-Y2 antag ct: NPY-Y2 receptor antagonists, selectivity check, confirmation, counter-screen for NPY-Y1 antagonist project, HEK293-CNG cells, membrane potential fluorescence, triplicate. shares compounds with NPY Y1 blocker. antagonism; cells given NPY, then isoproterenol. inhibition, % at 3.6 µM. hit rate 28% among 1,200
Hits are given with their value; - = inactive; . = no result given. Cut-off read from the data, not from the text of the source, unless noted: active = inhibition above about 17%; inactive = the rest.

SMILES	NPY1 pot ag	WT yeast gro inh	NPY2 pot ag	NPY Y1 blocker	RAM inhibit	NPY Y2 blocker	RAM efflux-def	others
CCOc1ccc2nc(N=Nc3c(O)[nH]c(=O)[nH]c3=O)sc2c1	-	.	-	.	.	.	.
Fc1ccc(CCNCc2cccc(Cl)c2)cc1	-	-	-	-	-	-	.
Cc1cccc(NP(=O)(Oc2ccccc2F)Oc2ccccc2F)c1	-	-	-	-	16.2	-	-
COc1ccc(C2(C#N)CC[N+](C)(C)CC2)cc1	-	-	-	-	-	-	.
CN1CC=C(c2c[nH]c3ccccc23)CC1	-	-	-	35.6	-	-	.	NPY-Y1 ant conf=-;NPY-Y2 antag ct=-
CCN(CC)CCCNC(=O)c1c(O)c2ccccc2n(Cc2ccccc2)c1=O	-	-	-	20.4	-	-	.	NPY-Y1 ant conf=-;NPY-Y2 antag ct=25.9
CC(C)Cn1cc(C(=O)N2CCC3(CC2)OCCO3)c2c3ccccc3n(C)c2c1=O	-	-	-	-	-	-	.
O=C1NC(=S)NC(=O)C1=Cc1cccn1-c1ccc(O)cc1	-	-	-	-	-	.	.
C1=C(c2c[nH]c3ccccc23)CCN(Cc2ccccc2)C1	-	-	-	-	-	.	.
CCOc1ccc(N=Cc2c(O)n(C(C)(C)C)c(=O)[nH]c2=O)cc1	-	-	-	-	-	-	.
O=P(Nc1cccc(F)c1)(Oc1ccccc1F)Oc1ccccc1F	-	.	-	.	.	.	.
Cc1ccc(N2CCN(CCc3ccccc3)CC2)cc1	-	-	-	-	-	-	.
CCOC(=O)C(O)(c1ccc(NC(=O)Oc2ccccc2)cc1)C(F)(F)F (stereo not drawn)	-	-	-	-	-	-	.
CN1C(=O)/C(=C/c2cccn2-c2ccc3ccccc3c2)C(=O)NC1=S	-	-	-	-	15.1	-	-
Cc1cc(C)n2nc(SCC(=O)N3CCC4(CC3)OCCO4)nc2n1	-	-	-	-	-	-	.
Cc1cccc(N2CCN(CCc3ccccc3)CC2)c1C	-	-	-	22.6	-	-	.	NPY-Y1 ant conf=-;NPY-Y2 antag ct=-
Cc1ccc(NP(=O)(Oc2ccccc2F)Oc2ccccc2F)cc1C	-	-	-	-	16.7	-	-
CCOc1ccc2nc(N=Nc3c(O)[nH]c(=S)[nH]c3=O)sc2c1	-	-	-	-	12.1	.	-
COc1ccc(N2C(=O)/C(=C/C=C/c3ccccc3[N+](=O)[O-])C(=O)NC2=S)cc1	-	-	-	-	16.6	.	-
C=CCSC1=N/C(=C\c2cc(OC)c3c(c2)OCO3)C(=O)S1	-	-	-	-	12.5	-	-
CC(C)=CCC12CN3CCN(CC(C3)C1=O)C2	-	-	-	-	-	-	.
C[C@H]1OC[C@@H](C[N+](C)(C)C)O1	-	-	-	43.9	-	-	.	NPY-Y1 ant conf=35.8;NPY-Y2 antag ct=22.1
COc1ccc(N2C(=O)/C(=C/c3cccs3)C(=O)NC2=S)cc1	-	.	-	.	.	.	.
FC(F)(F)c1nc(N2CCN(c3ccccc3)CC2)nc2c1CCCCC2	-	-	-	-	13.8	-	-
Cc1ccc(Cn2cc(C=O)c(-c3ccc(C)cc3)n2)cc1	-	-	-	-	15.6	-	-
Clc1ccc(COC(Cn2ccnc2)c2ccc(Cl)cc2Cl)c(Cl)c1 (stereo not drawn)	-	-	-	22.9	-	-	.	NPY-Y1 ant conf=30.1;NPY-Y2 antag ct=25.3
O=C(O)C1CN2CCC1CC2 (stereo not drawn)	-	-	-	-	-	-	.
